CHOP UPR activ: apoptotic UPR (CHOP) activation | CHO-CHOP luciferase reporter, luminescence; percent of tunicamycin response over DMSO baseline | 330,000 compounds, 0.34% hits | AID 449763 | activation, % at 10 µM;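 active means at 10 µM dose, activation of 40% or more, normalized to positive control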;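 further: 100% = tunicamycin at 10 µg/mL and 0% = DMSO alone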
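Evaluation: % reporter activation, DMSO baseline versus tunicamycin full activation; System: CHO-CHOP luciferase reporter cell line; Input: 500 cells/well; Incubation: 6 h compound treatment, 37 °C; Measured by: Steady-Glo luciferase luminescence; Dosing: one dose, 10 µM in 0.5% DMSO; Buffer or medium: F12 medium, 10% FBS; Benchmarks: positive tunicamycin 10 µg/mL, negative DMSO alone.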
Gli-Sufu block: Gli-Sufu pathway antagonism; inhibition, % at 5 µM; AID 588413; Sufu-KO-LIGHT fibroblasts, Gli luciferase reporter luminescence; 340,000 compounds, 0.74% hits;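 active means inhibition above about 55%, limit read from the data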;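 further: 0% = DMSO-treated cells and 100% = wells with medium but no cells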
Jurkat NFkB inh: lowers PMA/ionomycin-induced NF-kB signal in Jurkat cells; PMA/ionomycin-induced NF-kB luciferase reporter, luminescence; inhibition, % at 4 µM; 330,000 compounds, 0.53% hits; AID 435003; in the data active means inhibition above about 50%
697 NFkB inh: lowers PMA/ionomycin-induced NF-kB signal in 697 B cells | inhibition, % at 4 µM | 330,000 compounds, 0.33% hits | 697 B-cell NF-kB luciferase reporter, 16 h; in the data active means inhibition above about 35%
XBP1 UPR activ: activators of adaptive arm of unfolded protein response (XBP1) | activation, % at 20 µM | 330,000 compounds, 0.33% hits | CHO-XBP1 luciferase reporter, IRE1-XBP1 UPR activation, luminescence; percent of tunicamycin response, DMSO as zero | AID 463104;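 active means versus positive control, 20 µM dose yields 30% or more activation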;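 further: 100% = tunicamycin at 10 µg/mL and 0% = DMSO only wells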
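Signal: luciferase luminescence; Assay system: CHO-XBP1 luciferase reporter cells; Amount: one thousand reporter cells per well; Dosing: 20 µM single concentration, DMSO 1%; Benchmarks: high control tunicamycin 10 µg/mL final, low control DMSO vehicle only; Schedule: 6 h compound exposure at 37 °C, 5% CO2; Evaluation: percent activation relative to tunicamycin reference.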
CHOP inh: blocks CHOP induction under ER stress. 220,000 compounds, 3.8% hits. CHO-K1 CHOP-promoter luciferase, tunicamycin-induced, 15-18 h. inhibition, % at 10 µM;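 active means compounds that reduced the stress-induced luciferase reporter signal by more than about 70% of percent inhibition, limit read from the data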;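 further: 0% = tunicamycin plus vehicle and 100% = wells without tunicamycin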
Starred values were filed as active, the others as inactive; · = no result given. This is a sample that favours compounds with a hit; in the whole collection about 3.9% have one here.

SMILES	CHOP UPR activ	Gli-Sufu block	Jurkat NFkB inh	697 NFkB inh	XBP1 UPR activ	CHOP inh
Cn1c(CC(=O)Nc2ccc(F)cc2)c(Sc2ccccc2)c2ccccc21	0.6	-2.8	2.5	-40.1	0.7	78.6*
COc1ccc(-c2c[n+]3c4n2CCCCC4=C(c2ccccc2)C3)cc1	0.3	14.3	15.0	16.6	0.3	17.7
O=C(CNCC1CCCCC1)Nc1ccccc1N1CCCCC1	0.2	14.2	9.5	-27.1	2.4	78.7*
C=CCn1c(=O)c2ccc(C(=O)NCc3ccccc3)cc2n(Cc2cccc(Cl)c2)c1=O	0.5	-0.1	2.4	8.8	-4.0	18.2
O=C(Oc1ccccc1C(=O)Nc1ccccc1)c1ccc(Br)c([N+](=O)[O-])c1	9.1	-12.7	-14.5	13.5	2.2	84.5*
COc1ccc(CN(C(=O)CN2C(=O)C(C)Oc3ccccc32)C2CCCC2)c(OC)c1 (centres undefined)	0.2	10.9	3.5	4.4	1.9	71.4*
Cc1ccc(N2CC(C(=O)Nc3nnc(SCC(=O)Nc4nc(C)cs4)s3)CC2=O)cc1 (centres undefined)	0.8	-0.5	-4.6	-1.5	2.5	71.0*
Cc1cnc(NC(=O)C2CC(=O)N(c3ccc4c(c3)OCCO4)C2)s1 (centres undefined)	-1.7	-16.2	0.4	-3.4	-3.6	·
CCOC(=O)N1CCN(C(=O)c2cccc(N3C(=O)NC4CC3(C)Oc3ccc(Cl)cc34)c2)CC1 (centres undefined)	-1.5	22.9	5.9	-19.1	-8.2	·
CCc1nc2ccc(C(=O)N3CCN(c4ccccc4F)CC3)cc2nc1CC	0.0	-14.6	4.4	-5.5	-0.1	·
NS(=O)(=O)c1ccc(CCNC(=O)CCc2nc3sc4c(c3c(=O)[nH]2)CCCC4)cc1	-1.2	-17.7	6.4	6.5	-0.7	·
O=C(NCc1ccco1)c1cc2cc3ccc(Cl)cc3nc2o1	3.6	0.7	-4.5	25.0	0.1	80.2*
Cc1ccccc1OCC(=O)Nc1cccc(C(=O)O)c1	·	-116.2	·	·	·	89.0*
COc1ccc(N(CC(=O)Nc2c(C)n(C)n(-c3ccccc3)c2=O)S(=O)(=O)c2ccc(C)cc2)cc1	-0.8	-8.3	4.0	4.0	0.3	20.3
O=[N+]([O-])c1cccnc1NCCNc1ncc(C(F)(F)F)cc1Cl	6.4	-0.7	-77.8	-105.0	2.7	75.0*
CC(=O)c1cccc(NS(=O)(=O)c2ccc(C(=O)Nc3ccccc3)cc2)c1	2.7	31.5	15.5	-26.1	-5.6	·
CCOC(=O)C1=C(COc2ccccc2)NC(=O)NC1c1cccc([N+](=O)[O-])c1 (centres undefined)	0.7	-8.5	-0.9	0.7	-1.5	·
O=S1OCCN1c1ccccc1 (centres undefined)	0.3	-22.3	2.4	-15.6	-0.5	·
COc1ccc(/C=N/NC(=O)Cn2nc([N+](=O)[O-])cc2C)c(OC)c1OC	2.9	7.7	-16.7	-7.5	-0.6	11.2
Cc1ccccc1C(=O)N1CCC(C(=O)Nc2ccc(S(=O)(=O)N3CCCCC3)cc2)CC1	-0.1	12.5	17.1	-24.4	-2.1	·
CCOC(=O)/C(C#N)=C/c1c(Oc2cccc(C)c2)nc2c(C)cccn2c1=O	-0.3	1.9	7.9	4.3	0.9	77.0*
O=c1[nH]c([N+](=O)[O-])nn1C(c1ccccc1)c1ccccc1	-0.4	-8.7	-0.2	14.0	-7.0	·
O=c1c2ccccc2[nH]c(=S)n1CCc1ccccc1	2.4	-39.2	-49.5	-106.7	4.8	73.2*
COc1ccc(NC(=O)c2nc[nH]c2C(=O)N[C@@H](C)C(=O)OC(C)(C)C)cc1	-2.0	-4.0	11.4	14.0	-1.3	24.7
Cc1ccc(CNC(=O)c2ccc3nc4[nH]c5ccccc5c4nc3c2)cc1	·	·	·	·	·	93.8*
SMILES	CHOP UPR activ	Gli-Sufu block	Jurkat NFkB inh	697 NFkB inh	XBP1 UPR activ	CHOP inh
Fc1cccc2sc(Nc3nc4c(F)cccc4s3)nc12	4.5	-21.1	-55.7	-83.8	1.3	87.8*
NC(=O)CSc1nnc2n(-c3ccccc3)c(=O)c3c4c(sc3n12)CCCCC4	1.4	-3.8	16.6	18.5	-0.6	17.0
C=C(C)C(=O)Nc1nnc(-c2ccccc2C)s1	·	-8.2	·	·	·	0.1
C(=N\Nc1ccc2ccccc2n1)/c1ccc2c(c1)OCCO2	-8.5	40.9	-72.5	-98.7	-10.4	75.1*
CCOC(=O)c1cc2sccc2n1Cc1ccccc1	-0.9	-2.5	0.2	-2.5	0.2	80.2*
CCn1cc(C(=O)O)c(=O)c2cnc(N3CCN(C(=S)Nc4ccc(F)cc4)CC3)nc21	-1.6	0.9	6.8	8.0	-1.8	-50.0
CC(C)c1nc(Cl)c(C#N)c2c1CCCC2	0.2	-30.8	3.4	-27.6	-0.3	84.5*
O=C(CCC1CCCCC1)Nc1ccccc1O	3.1	-11.1	-83.6	-72.3	4.5	73.1*
COc1cccc(-c2cc(C(=O)Nc3c(C)nn(Cc4ccccc4)c3C)no2)c1	3.6	5.0	2.3	-9.0	-1.6	29.6
CC(C)(C)c1ccc(O)c(/C=N\O)c1	5.3	-10.2	-15.6	-27.0	1.9	77.5*
Cc1ccc(C2OCC3(CO2)COC(c2ccc(C)cc2)OC3)cc1 (centres undefined)	-2.2	-1.6	-2.6	19.4	-1.7	80.5*
O=C1/C(=C\c2ccccc2)SC(=S)N1CCC(=O)N1CCCCC1CCO (centres undefined)	3.1	4.4	9.8	2.2	-2.5	·
Cc1ccc(NC(=S)N2CCN(CCN3C(=O)c4cccc5cccc(c45)C3=O)CC2)cc1	1.9	-13.1	-8.7	14.8	-0.6	19.5
CCOC(=O)c1sc(Nc2cccc(Cl)c2)nc1C	4.1	-19.4	-17.9	-35.8	3.5	-14.9
O=C(C1CCCN(c2ncnc3c2nc2n3CCCCC2)C1)N1CCN(c2ccc(Cl)cc2)CC1 (centres undefined)	0.7	-2.4	-2.9	-44.3	-2.6	·
COc1cc(OC)c(OC)cc1/C=C1\CC(C)C/C(=C\c2cc(OC)c(OC)cc2OC)C1=O (centres undefined)	·	25.4	·	·	·	·
CN1C[C@@H]2[C@@H]3C(=O)N(C)C(=O)[C@@H]3[C@](C)(C1=O)N2C(=O)c1ccc(F)cc1	·	7.5	·	·	·	·
Clc1ccc2c(N/N=C/c3cccnc3)ccnc2c1	-0.3	26.4	-37.8	-1.6	1.9	-0.7
O=c1c2ccccc2c(C=Nc2ccc(O)cc2)c(O)n1Cc1ccccc1	9.4	-0.2	-52.3	-55.7	4.6	92.8*
COc1ccc(-n2ncc3c(N4CCCCC4)ncnc32)cc1	-11.0	55.9*	15.2	-25.6	-8.9	89.1*

Source: PubChem BioAssay (several laboratories)
